These results are taken from the RNAGym collection of RNA variant scans (doi:10.1126/science.aae0568).

Fewer inactive variants are shown than the library holds.

B1: tRNA (parent)
chain: GUUCCGUUGGCGUAAUGGUAACGCGUCUCCCUCCUAAGGAGAAGACUGCGGGUUCGAGUCCCGUACGGAACG

Variants of B1 are the subject of the data set. Kind of data set: yeast fitness relative to wild type (ratio to wild type); higher = fitter; tRNA-Arg(CCU), competitive growth, 37 C, YPD. In outline:
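For this measurement, the tRNA-Arg(CCU) gene was varied by chemical synthesis at a 3% per-site mutation rate across 69 sites, and each variant was placed at the native genomic locus in Saccharomyces cerevisiae. The pooled strains went through a 24-hour competition in YPD at 37°C in six parallel replicates, with amplicons from start and end populations read by 100-nucleotide paired-end sequencing. Darwinian fitness relative to wild type followed from the change in each genotype's frequency. Genotypes needed ≥ 100 starting reads, and estimates < 0.5 were set to 0.5.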
Turning to GUUCCGUUGGCGUAAUGGUAACGCGUCUCCCUCCUAACGAGAAGACUGCGGGUUCGACUCCCGAACGGAACG [G38C G58C U64A], the yeast fitness worked out at 0.621. In the case of GUUCCGUUGGCGUAAUGGUAACGCGUCUCCCUCCUAAGAAGAUGACUGCGGGAUCGUGUCCCGUUCGGAACG [G39A A43U U53A A57U A65U], the yeast fitness is at most 0.5.

GUUCCGUUGGCGUAAUGGUAACGCGUCUCCCUCCUAACGAGAAGACUACGGGUUCCAGUCCCGUACGGAACG [G38C G48A G56C]: the yeast fitness is 0.7. The same measure for GUUCCGUUGGCGUAAUGGUAACGCGUCUCCCUCCUAAGAAGAUGACUGCGGGUUCGGGUCCCGUACGGAACG [G39A A43U A57G]: 0.562; for GUUCCGUUGGCGUAAUGGUAACGCGUCUCCCUCCUAAGAAGAAGCCUGCGGGUUCGAGUCACGUACGGAACG [G39A A45C C61A]: 0.618. GUUCCGUUGGCGUAAUGGUAACGCGUCUCCCUCCUAAGAAGAAGCCUGCGGGUUCGAGUCUCGUACGGAACG [G39A A45C C61U]: the yeast fitness amounted to 0.706.

Regarding GUUCCGUUGGCGUAAUGGUAACGCGUCUCCCUCCUAACGAGAAAACUGCGGGUUCGAGUCCCGUACGGAACG [G38C G44A], the yeast fitness amounted to 0.72.

Consider GUUCCGUUGGCGUAAUGGUAACGCGUCUCCCUCCUAAGAAGAAGACUGAGGGUUCGAGUCCCGUACGGAACG [G39A C49A], for which the yeast fitness was found to be 0.598. Consider GUUCCGUUGGCGUAAUGGUAACGCGUCUCCCUCCUAAGAAGAAGACUGGGGGUUCGAGUCCCGUACGGAACG [G39A C49G], for which the yeast fitness came to 0.66. Turning to GUUCCGUUGGCGUAAUGGUAACGCGUCUCCCUCCUAACGAGAAGACUGCGGGUUCGAGUCCCGUACUGAUCG [G38C G67U A70U], the yeast fitness was at most 0.5. The same measure for GUUCCGUUGGCGUAAUGGUAACGCGUCUCCCUCCUAACGAGAAGACGGCGGGUUCGAGUCCCGUACGGAACG [G38C U47G]: 0.538; for GUUCCGUUGGCGUAAUGGUAACGCGUCUCCCUCCUAACGAGAAGACCGCGGGUUCGAGUCCCGUACGGAACG [G38C U47C]: 0.757. As to GUUCCGUUGGCGUAAUGGUAACGCGUCUCCCUCCUAAGAUGAAGACUGCGGGUUCGAGUCCCGUACGGAACG [G39A A40U], the yeast fitness worked out at 1.19. For GUUCCGUUGGCGUAAUGGUAACGCGUCUCCCUCCUAAGAAGCAGACUGCGGGUUCGAGUCUCGUACGGAACG [G39A A42C C61U], the yeast fitness stood at 0.542. With GUUCCGUUGGCGUAAUGGUAACGCGUCUCCCUCCUAAGAACAAGAAUGCGGGUUCGAGUCCCGUACGAAACG [G39A G41C C46A G68A] the figure was 0.55; with GUUCCGUUGGCGUAAUGGUAACGCGUCUCCCUCCUAACGAGAAGACUGCGGGUUCGAGUCCCGUACAGUACG [G38C G67A A69U], 0.537.

In the case of GUUCCGUUGGCGUAAUGGUAACGCGUCUCCCUCCUAACGAGAAGACUGCGGGUUCGAAUCCCGUACGGAACG [G38C G58A], the yeast fitness was 0.756. GUUCCGUUGGCGUAAUGGUAACGCGUCUCCCUCCUAACGAGAAGACUGCGGGUUCGACUCCCGUACGGAACG [G38C G58C]: the yeast fitness is 0.937. With GUUCCGUUGGCGUAAUGGUAACGCGUCUCCCUCCUAAGAAGAAGACUGCGGGUUCGAGUCCCGUAGGGAACG [G39A C66G] the figure was 0.711; with GUUCCGUUGGCGUAAUGGUAACGCGUCUCCCUCCUAAGAAGAAGACUGCGGGUUCGAGUCCCGUAAGGAACG [G39A C66A], 0.698.

Regarding GUUCCGUUGGCGUAAUGGUAACGCGUCUCCCUCCUAAGAAGAAGACUGCGGGUUCGAGUCCCGUACGGUACG [G39A A69U], the yeast fitness is 1.03. Turning to GUUCCGUUGGCGUAAUGGUAACGCGUCUCCCUCCUAAGAAGAAGACUGCGGGUUCGAGUCCCGUACGGCACG [G39A A69C], the yeast fitness was 0.818. For GUUCCGUUGGCGUAAUGGUAACGCGUCUCCCUCCUAAGAAGAAGACUGCGGGUUCGAGUCCCGUAUGGAGCG [G39A C66U A70G], the yeast fitness came to 0.601. For GUUCCGUUGGCGUAAUGGUAACGCGUCUCCCUCCUAAGAAGAAGACUGCGGGUUAAAGUCCCGUACCGAACG [G39A C55A G56A G67C], the yeast fitness is at most 0.5. As to GUUCCGUUGGCGUAAUGGUAACGCGUCUCCCUCCUAACGAGAAGACCGCGGGUUCGAGUCCCGUUCGGAACG [G38C U47C A65U], the yeast fitness was at most 0.5. Turning to GUUCCGUUGGCGUAAUGGUAACGCGUCUCCCUCCUAACGAGAAGACUGCGGGUUCGAGUCCCAUACGGAACG [G38C G63A], the yeast fitness turned out to be 0.674. GUUCCGUUGGCGUAAUGGUAACGCGUCUCCCUCCUAACGAGAAGACUGCAGGUUCGAGUCCCGUACGGAGCG [G38C G50A A70G]: the yeast fitness worked out at 0.527. Regarding GUUCCGUUGGCGUAAUGGUAACGCGUCUCCCUCCUAACGAGAAGACUGCGGGUACGAGUCCCGUGCGGAACG [G38C U54A A65G], the yeast fitness was at most 0.5. GUUCCGUUGGCGUAAUGGUAACGCGUCUCCCUCCUAACGAGAAGACUGCGGCUUCGAGUCCCGUACGGAACG [G38C G52C]: the yeast fitness is 0.502. In the case of GUUCCGUUGGCGUAAUGGUAACGCGUCUCCCUCCUAACGAGAAGACUGCAGGGUCGAGUCCCGUACGAAACG [G38C G50A U53G G68A], the yeast fitness came to 0.597. As for GUUCCGUUGGCGUAAUGGUAACGCGUCUCCCUCCUAAGAAGAAGACUGCGGGUUUGAGUCCCGUACGCGACG [G39A C55U G68C A69G], the yeast fitness is at most 0.5. With GUUCCGUUGGCGUAAUGGUAACGCGUCUCCCUCCUAAGAAGAAAACUGCGAGUUCGAGUCCCGUACGGAACG [G39A G44A G51A], the yeast fitness came to 0.597. Consider GUUCCGUUGGCGUAAUGGUAACGCGUCUCCCUCCUAAGAAGAAGACUGCGGGUUCGAGUCACGUACGGUACG [G39A C61A A69U], for which the yeast fitness is at most 0.5. In the case of GUUCCGUUGGCGUAAUGGUAACGCGUCUCCCUCCUAACGAGAAGACUGCGGGUUCGAGUCCCGUACGAAUCG [G38C G68A A70U], the yeast fitness was at most 0.5. As to GUUCCGUUGGCGUAAUGGUAACGCGUCUCCCUCCUAAGAAGAAGACUGCGGGUUCGAGUCCCGUACGGGGCG [G39A A69G A70G], the yeast fitness came out at 0.946.

As for GUUCCGUUGGCGUAAUGGUAACGCGUCUCCCUCCUAAGAAGAAGACUGCGGGUUCGUGUCCCGUACGGAACG [G39A A57U], the yeast fitness was found to be 0.834. With GUUCCGUUGGCGUAAUGGUAACGCGUCUCCCUCCUAAGAAGAAGACUGCGGGUUCGGGUCCCGUACGGAACG [G39A A57G] the figure was 0.79; with GUUCCGUUGGCGUAAUGGUAACGCGUCUCCCUCCUAACGACAAGACUGCGGGUCCGAGUCCCGUGCGGAACG [G38C G41C U54C A65G], at most 0.5.
